For one assay, the system named is HL-60. The assay can be described thus: Cytotoxicity against human HL60 cells after 72 hrs by MTT assay. The class given is functional, cell-based. Conditions: HL-60, 72 h. The essentials:
(§1)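 Exponentially growing cells were seeded at 3.5 × 10⁵ cells/ml (adherent EJ) or 1 × 10⁵ cells/ml (suspension HL-60), grown 24 h, then exposed continuously for 72 h. Drugs came from fresh DMSO stocks diluted in medium to ≤0.5% final DMSO, with eight wells per concentration. MTT (10 mg/ml PBS stock) was added for 4 h at 37 °C, formazan dissolved in 5% HCOOH/2-propanol, and read at 580 nm. IC50 was taken from a sigmoidal non-linear fit of survival as % of untreated control.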

A short description of assay [1]: Cytotoxicity against human […] cells after 72 hrs by MTT assay. The assay is classed as functional, cell-based. The procedure, abridged:
as §1

Assay [2] relates to Strongylocentrotus purpuratus. The assay can be described thus: Inhibition of Strongylocentrotus purpuratus embryos cleavage at 10 uM. The assay is classed as functional.

As for `CCOC(=O)C(C(C)=O)C(c1cccc([N+](=O)[O-])c1)c1c(O)c2ccccc2oc1=O` (stereo not drawn), the 50% inhibitory concentration (IC50) in the assay with HL-60 stood at 90.8 µM; in assay [1], 172 µM. In the case of `CCOC(=O)C(C(C)=O)C(c1ccc(O)c(O)c1)c1c(O)c2ccccc2oc1=O` (stereo not drawn), the half-maximal inhibitory concentration (IC50) stood at 35.1 µM in the assay with HL-60 and 116 µM in assay [1]. For the compound `CCOC(=O)C(C(C)=O)C(c1ccc(O)cc1)c1c(O)c2ccccc2oc1=O` (stereo not drawn), the IC50 (in the assay with HL-60; in assay [1]) was greater than 200 µM each time. Consider `CCOC(=O)C(C(C)=O)C(c1ccc([N+](=O)[O-])cc1)c1c(O)c2ccccc2oc1=O` (stereo not drawn), for which the IC50 (in the assay with HL-60; in assay [1]) was greater than 200 µM throughout. As to `CCOC(=O)C(C(C)=O)C(c1ccc(C(=O)O)cc1)c1c(O)c2ccccc2oc1=O` (stereo not drawn), the IC50 (in the assay with HL-60; in assay [1]) was greater than 200 µM in each case. In turn, `O=c1oc2ccccc2c(O)c1Cc1c(O)c2ccccc2oc1=O` [DICUMAROL] had an inhibition at 10 µM in assay [2] of 50%. For `N[C@@H](Cc1ccc(N(CCCl)CCCl)cc1)C(=O)O` [MELPHALAN], the 50% inhibitory concentration (IC50) with HL-60 came out at 11.4 µM; in assay [1] it was 22.1 µM.

Source of the values: ChEMBL document CHEMBL1149798, “Synthesis, computational study and cytotoxic activity of new 4-hydroxycoumarin derivatives” (Eur J Med Chem, 2008).
